Measurements from ChEMBL document CHEMBL5058577, “EUbOPEN Chemogenomics Library 2 (Multiplex)” (2022).

Test system: U2OS
Assay: Multiplex assay against U2OS
Type: toxicity, cell-based
Conditions: human
How it was run: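 Compound was added to live cells that had been stained at seeding with Hoechst33342, BioTracker Green Microtubule Cytoskeleton Dye, MitoTracker Red and Annexin V Alexa Fluor 680, and imaging followed on a CQ1 microscope at 37°C and 5% CO2. CellPathfinder machine-learning gating divided cells into Hoechst high-intensity objects or normal cells, normal cells into healthy, pyknosed or fragmented nuclei, and pyknosed cells into mitotic or apoptotic. Tubulin, mitochondrial-mass and membrane-permeability phenotypes are per cents of healthy-nucleus cells.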

[1] = 12 h, 1 µM, compound concentration 1 uM, replicate 1
[2] = 12 h, 1 µM, compound concentration 1 uM, replicate 2
[3] = 12 h, 10 µM, compound concentration 10 uM, replicate 1
[4] = 12 h, 10 µM, compound concentration 10 uM, replicate 2
[5] = 24 h, 1 µM, compound concentration 1 uM, replicate 1
[6] = 24 h, 1 µM, compound concentration 1 uM, replicate 2
[7] = 24 h, 10 µM, compound concentration 10 uM, replicate 1
[8] = 24 h, 10 µM, compound concentration 10 uM, replicate 2
[9] = 48 h, 1 µM, compound concentration 1 uM, replicate 1
[10] = 48 h, 1 µM, compound concentration 1 uM, replicate 2
[11] = 48 h, 10 µM, compound concentration 10 uM, replicate 1
[12] = 48 h, 10 µM, compound concentration 10 uM, replicate 2

CC[C@@H](C)Nc1nc(C)nc2c(-c3ccc(OC)nc3C)c(C)nn12 [PEXACERFONT]
Population Apoptotic (%) [1]: 73%
Population Fragmented Nuclei (%) [1]: 24%
Population Healthy Nuclei (%) [1]: 66%
Population Hoechst High Intensity Objects (%) [1]: 3%
Population Membrane Permeable-Phenotype (%) [1]: 2%
Population Mitochondria Different-Phenotype (%) [1]: 3%
Population Mitotic Cells (%) [1]: 26%
Population Normal (%) [1]: 96%
Population Pyknosed Nuclei (%) [1]: 9%
Population Tubulin-Different-Phenotype (%) [1]: 2%
Total Cell Count [1]: 258
Population Apoptotic (%) [2]: 87%
Population Fragmented Nuclei (%) [2]: 17%
Population Healthy Nuclei (%) [2]: 76%
Population Hoechst High Intensity Objects (%) [2]: 0%
Population Membrane Permeable-Phenotype (%) [2]: 1%
Population Mitochondria Different-Phenotype (%) [2]: 0%
Population Mitotic Cells (%) [2]: 12%
Population Normal (%) [2]: 99%
Population Pyknosed Nuclei (%) [2]: 5%
Population Tubulin-Different-Phenotype (%) [2]: 0%
Total Cell Count [2]: 136
Population Apoptotic (%) [3]: 90%
Population Fragmented Nuclei (%) [3]: 26%
Population Healthy Nuclei (%) [3]: 64%
Population Hoechst High Intensity Objects (%) [3]: 1%
Population Membrane Permeable-Phenotype (%) [3]: 2%
Population Mitochondria Different-Phenotype (%) [3]: 1%
Population Mitotic Cells (%) [3]: 9%
Population Normal (%) [3]: 98%
Population Pyknosed Nuclei (%) [3]: 8%
Population Tubulin-Different-Phenotype (%) [3]: 1%
Total Cell Count [3]: 265
Population Fragmented Nuclei (%) [4]: 21%
Population Healthy Nuclei (%) [4]: 70%
Population Membrane Permeable-Phenotype (%) [4]: 12%
Population Mitochondria Different-Phenotype (%) [4]: 7%
Population Mitotic Cells (%) [4]: 10%
Population Pyknosed Nuclei (%) [4]: 7%
Population Tubulin-Different-Phenotype (%) [4]: 4%
Total Cell Count [4]: 128
Population Apoptotic (%) [5]: 80%
Population Fragmented Nuclei (%) [5]: 21%
Population Healthy Nuclei (%) [5]: 69%
Population Hoechst High Intensity Objects (%) [5]: 2%
Population Membrane Permeable-Phenotype (%) [5]: 5%
Population Mitochondria Different-Phenotype (%) [5]: 2%
Population Mitotic Cells (%) [5]: 20%
Population Normal (%) [5]: 97%
Population Pyknosed Nuclei (%) [5]: 8%
Population Tubulin-Different-Phenotype (%) [5]: 2%
Total Cell Count [5]: 346
Population Apoptotic (%) [6]: 85%
Population Fragmented Nuclei (%) [6]: 16%
Population Healthy Nuclei (%) [6]: 75%
Population Membrane Permeable-Phenotype (%) [6]: 3%
Population Mitochondria Different-Phenotype (%) [6]: 6%
Population Mitotic Cells (%) [6]: 14%
Total Cell Count [6]: 172
Population Apoptotic (%) [7]: 80%
Population Fragmented Nuclei (%) [7]: 21%
Population Healthy Nuclei (%) [7]: 71%
Population Hoechst High Intensity Objects (%) [7]: 2%
Population Membrane Permeable-Phenotype (%) [7]: 5%
Population Mitochondria Different-Phenotype (%) [7]: 3%
Population Mitotic Cells (%) [7]: 19%
Population Normal (%) [7]: 97%
Population Pyknosed Nuclei (%) [7]: 7%
Population Tubulin-Different-Phenotype (%) [7]: 4%
Total Cell Count [7]: 307
Population Apoptotic (%) [8]: 92%
Population Fragmented Nuclei (%) [8]: 14%
Population Healthy Nuclei (%) [8]: 77%
Population Hoechst High Intensity Objects (%) [8]: 0%
Population Membrane Permeable-Phenotype (%) [8]: 7%
Population Mitotic Cells (%) [8]: 7%
Population Normal (%) [8]: 99%
Population Pyknosed Nuclei (%) [8]: 8%
Population Tubulin-Different-Phenotype (%) [8]: 3%
Total Cell Count [8]: 159
Population Apoptotic (%) [9]: 88%
Population Fragmented Nuclei (%) [9]: 16%
Population Healthy Nuclei (%) [9]: 75%
Population Hoechst High Intensity Objects (%) [9]: 1%
Population Membrane Permeable-Phenotype (%) [9]: 3%
Population Mitochondria Different-Phenotype (%) [9]: 1%
Population Mitotic Cells (%) [9]: 11%
Population Normal (%) [9]: 98%
Population Pyknosed Nuclei (%) [9]: 7%
Population Tubulin-Different-Phenotype (%) [9]: 1%
Total Cell Count [9]: 476
Population Apoptotic (%) [10]: 91%
Population Healthy Nuclei (%) [10]: 73%
Population Hoechst High Intensity Objects (%) [10]: 2%
Population Membrane Permeable-Phenotype (%) [10]: 5%
Population Mitochondria Different-Phenotype (%) [10]: 4%
Population Mitotic Cells (%) [10]: 8%
Population Normal (%) [10]: 97%
Population Pyknosed Nuclei (%) [10]: 9%
Population Tubulin-Different-Phenotype (%) [10]: 4%
Total Cell Count [10]: 261
Population Apoptotic (%) [11]: 94%
Population Fragmented Nuclei (%) [11]: 17%
Population Healthy Nuclei (%) [11]: 74%
Population Hoechst High Intensity Objects (%) [11]: 1%
Population Membrane Permeable-Phenotype (%) [11]: 4%
Population Mitochondria Different-Phenotype (%) [11]: 1%
Population Mitotic Cells (%) [11]: 5%
Population Normal (%) [11]: 98%
Population Pyknosed Nuclei (%) [11]: 8%
Population Tubulin-Different-Phenotype (%) [11]: 1%
Total Cell Count [11]: 478
Population Apoptotic (%) [12]: 100%
Population Fragmented Nuclei (%) [12]: 13%
Population Healthy Nuclei (%) [12]: 77%
Population Membrane Permeable-Phenotype (%) [12]: 6%
Population Mitochondria Different-Phenotype (%) [12]: 3%
Population Mitotic Cells (%) [12]: 0%
Population Tubulin-Different-Phenotype (%) [12]: 2%
Total Cell Count [12]: 242
